Source: PubChem BioAssay (several laboratories)
UBC9 SUMO inh: SUMOylation inhibition; P63279; HTRF SUMOylation assay, SAE1/SAE2 + UBC9, in vitro; actives 0.36% (n = 290,000); inhibition, % at 35 µM; in the data active = inhibition above about 50%, passing the limit was not always enough
Target sequence (P63279 whole entry, looked up): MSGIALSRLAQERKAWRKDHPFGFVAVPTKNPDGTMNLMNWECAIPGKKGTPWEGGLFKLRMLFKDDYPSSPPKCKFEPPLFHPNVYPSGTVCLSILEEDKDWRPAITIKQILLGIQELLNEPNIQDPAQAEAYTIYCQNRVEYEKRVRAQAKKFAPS
IMP-1 inhibitor: inhibitors of Pseudomonas aeruginosa IMP-1 metallo-beta-lactamase. actives 0.45% (n = 290,000). purified IMP-1, nitrocefin hydrolysis, epi-absorbance fluorescence. inhibition, % at 5.6 µM. AID 1556;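 active = inhibition above the mean plus 3 SD of all compounds in the same screening run, cut at about 4.5% in these data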;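 note: 0% = IMP-1 with DMSO and 100% = DMSO wells lacking enzyme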
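System: purified IMP-1 / Input: IMP-1 dispensed at 0.2 nM / Medium: 50 mM HEPES pH 7.1, 50 µM ZnSO4, 0.05% Brij 35 / Timing: 15 min enzyme–compound preincubation, then 25 min nitrocefin reaction, 25 °C / Technique: plate fluorescence quenching by hydrolysis product, ex 480/em 530 nm / Repeats: singlicate testing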
PHOSPHO1 inh: PHOSPHO1 (human) inhibition; Q8TCT1; recombinant PHOSPHO1, absorbance phosphatase assay; inhibition, % at 13.3 µM; actives 1.1% (n = 290,000); AID 1565; in the data active = inhibition above about 60%
Target sequence (Q8TCT1 whole entry, looked up): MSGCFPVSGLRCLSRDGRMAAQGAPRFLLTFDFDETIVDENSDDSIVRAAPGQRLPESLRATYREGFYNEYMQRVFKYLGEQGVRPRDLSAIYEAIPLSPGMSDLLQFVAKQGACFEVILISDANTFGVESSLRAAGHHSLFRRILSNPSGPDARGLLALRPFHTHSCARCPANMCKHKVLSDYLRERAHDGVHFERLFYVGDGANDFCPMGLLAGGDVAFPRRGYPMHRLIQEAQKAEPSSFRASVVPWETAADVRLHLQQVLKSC
VIM-2 inhibitor: blocks Pseudomonas aeruginosa VIM-2 metallo-beta-lactamase; purified VIM-2, nitrocefin hydrolysis, epi-absorbance fluorescence; inhibition, % at 5.6 µM; actives 0.89% (n = 290,000); AID 1527;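 active = inhibition above the mean of all tested compounds plus 3 SD, cutoff set per screening run, cut at about 7.5% in these data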;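 note: red hydrolysis product quenches plate fluorescence so inhibitors raise well fluorescence; 0% = enzyme with DMSO and 100% = DMSO without enzyme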
core dimer inh: blocks dimerization of HCV core protein | inhibition, % at 5 µM | TR-FRET GST/Flag-core106 dimerization, 1536-well | actives 0.33% (n = 300,000) | AID 1899;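 active = inhibition above the mean of all tested compounds plus 3 SD, set per screening campaign, cut at about 45% in these data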
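Material: GST/Flag-tagged HCV core106 proteins. Incubation: 4 h, 22.5 °C incubation. Read-out basis: inhibition (%) from 671 over 617 nm ratio. Measured by: TR-FRET, excitation 340 nm, emission 617 and 671 nm.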
HCV NS3 hel inh: inhibitors of Hepatitis C virus NS3 helicase; inhibition, % at 10.9 µM; actives 0.56% (n = 290,000); NS3 helicase DNA unwinding, Cy5 molecular beacon fluorescence;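 active = inhibition above the mean of all tested compounds plus 3 SD, set per campaign, cut at about 35% in these data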;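 note: 0% = DMSO wells and 100% = thioflavine S control wells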
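Material: hepatitis C virus NS3 helicase domain fragment enzyme; measured by: Cy5 fluorescence, 0 and 60 min reads; control set: DMSO and thioflavine S; incubation: 60 min unwinding reaction at 25 °C after ATP addition; read-out basis: % inhibition from 60/0 min fluorescence ratio, DMSO 0%, thioflavine S 100%; repeats: singlicate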
Starred values were filed as active, the others as inactive. In the library only some 3.1% were active in any assay of this set; here they are far more common.

O=C1c2c(Br)c(Br)c(Br)c(Br)c2C(=O)N1c1ccccn1 was read as UBC9 SUMO inh 19, IMP-1 inhibitor 1, PHOSPHO1 inh 14, VIM-2 inhibitor 5, core dimer inh 25 and HCV NS3 hel inh 8.
`c1ccc2[nH]c(SN3CCOCC3)nc2c1` gave UBC9 SUMO inh -3, IMP-1 inhibitor -2, PHOSPHO1 inh 102*, VIM-2 inhibitor -4 and HCV NS3 hel inh -3.
For CC(=O)Nc1ccc(S(=O)(=O)N2CCCN(c3nc(C)cc(C)c3C#N)CC2)cc1 the results were UBC9 SUMO inh -3, IMP-1 inhibitor -4, PHOSPHO1 inh 19, VIM-2 inhibitor -3, core dimer inh 7 and HCV NS3 hel inh -10.
`CC(C)(C)c1nc(S(=O)(=O)c2ccc(Cl)cc2)c(N2CCOCC2)o1` gave UBC9 SUMO inh 8, IMP-1 inhibitor -3, PHOSPHO1 inh 63*, VIM-2 inhibitor -1, core dimer inh -1 and HCV NS3 hel inh 1.
Screening Cc1cc(NCCCN2CCOCC2)n2ncc(-c3ccc(Cl)cc3)c2n1 returned UBC9 SUMO inh -14, IMP-1 inhibitor -3, PHOSPHO1 inh 13, VIM-2 inhibitor -1, core dimer inh -6 and HCV NS3 hel inh -26.
Screening COc1ccccc1C(=O)Nc1c2c(nn1-c1ccc(Cl)cc1)CS(=O)(=O)C2 returned UBC9 SUMO inh 43, IMP-1 inhibitor 10*, PHOSPHO1 inh 33, VIM-2 inhibitor 6, core dimer inh 14 and HCV NS3 hel inh 5.
`O=C(NN1C(=O)C2C(c3ccccc3)C=CC(c3ccccc3)C2C1=O)c1cccc(Br)c1` (stereo unspecified) gave UBC9 SUMO inh -18, IMP-1 inhibitor 21*, PHOSPHO1 inh -9, VIM-2 inhibitor 3, core dimer inh 19 and HCV NS3 hel inh -5.
CSCCC(NS(=O)(=O)c1ccc(C)c(C(=O)O)c1)C(=O)O (stereo unspecified) was read as UBC9 SUMO inh -2, IMP-1 inhibitor -3, PHOSPHO1 inh -11, VIM-2 inhibitor 0, core dimer inh -5 and HCV NS3 hel inh -1.
Screening O=C(Nc1c(F)cc(F)cc1Br)c1cc(S(=O)(=O)N2CCN(c3ccccn3)CC2)ccc1F returned UBC9 SUMO inh 4, IMP-1 inhibitor -2, PHOSPHO1 inh 32, VIM-2 inhibitor -3, core dimer inh 2 and HCV NS3 hel inh 6.
For CCn1nc(NS(=O)(=O)c2ccc(NC(C)=O)cc2)c2cc3ccccc3nc21 the results were UBC9 SUMO inh 1, IMP-1 inhibitor -3, PHOSPHO1 inh 65*, VIM-2 inhibitor -4, core dimer inh -18 and HCV NS3 hel inh 9.
Screening CCNC(=O)CC1SC(=Nc2ccc(C)c([N+](=O)[O-])c2)N(C)C1=O (stereo unspecified) returned core dimer inh -3.
Screening CS(=O)(=O)c1ccc(-c2cn3cc(C(=O)O)ccc3n2)cc1 returned UBC9 SUMO inh 29, IMP-1 inhibitor -2, PHOSPHO1 inh 61*, VIM-2 inhibitor 0, core dimer inh -6 and HCV NS3 hel inh 6.
For CCOC(=O)C1=C(CSc2nc3c(cc2C#N)CN(C)CC3)OC(N)=C(C#N)C1c1ccc(Cl)cc1 (stereo unspecified) the results were UBC9 SUMO inh 23, IMP-1 inhibitor 1, PHOSPHO1 inh 67*, VIM-2 inhibitor 2, core dimer inh 57* and HCV NS3 hel inh -5.
Screening Clc1ccccc1CSc1nnc(-c2ccccn2)n1Cc1ccco1 returned UBC9 SUMO inh 7, IMP-1 inhibitor -3, PHOSPHO1 inh 59, VIM-2 inhibitor -4, core dimer inh 6 and HCV NS3 hel inh 0.
For Cc1c(NC(=S)N/N=C/c2ccc(N(C)C)cc2)c(=O)n(-c2ccccc2)n1C the results were UBC9 SUMO inh 0, IMP-1 inhibitor -1, PHOSPHO1 inh 5, VIM-2 inhibitor 1, core dimer inh -12 and HCV NS3 hel inh 11.
`Cc1cc(NS(=O)(=O)c2ccc(NC(=O)CSc3nc4ncc(Cl)cc4[nH]3)cc2)nc(C)n1` gave UBC9 SUMO inh 21, IMP-1 inhibitor -3, PHOSPHO1 inh 12, VIM-2 inhibitor -2, core dimer inh 8 and HCV NS3 hel inh 2.
For Cc1c(C)c2c(OCC(=O)N3CCC(C(=O)O)CC3)cc3c(c2oc1=O)CCC(C)(C)O3 the results were UBC9 SUMO inh 42, IMP-1 inhibitor 0, PHOSPHO1 inh 18, VIM-2 inhibitor 0, core dimer inh 7 and HCV NS3 hel inh 1.
Screening Cc1ccc(-n2c(N)c(C(=O)N3CCN(C)CC3)sc2=S)cc1 returned UBC9 SUMO inh 5, IMP-1 inhibitor -3, PHOSPHO1 inh 38, VIM-2 inhibitor 0, core dimer inh -1 and HCV NS3 hel inh 1.
`O=C(Nc1nnc(-c2ccccc2SCc2ccccc2)s1)Nc1ccccc1F` gave UBC9 SUMO inh 70*, IMP-1 inhibitor -2, PHOSPHO1 inh -1, VIM-2 inhibitor 2, core dimer inh 30 and HCV NS3 hel inh 2.
Screening CC1(C)CC(=O)C2=C(C1)OC(N)=C(C#N)C2CCc1ccccc1 (stereo unspecified) returned UBC9 SUMO inh -17, IMP-1 inhibitor 4.7*, PHOSPHO1 inh 12, VIM-2 inhibitor 1, core dimer inh 5 and HCV NS3 hel inh 33.
Screening CCN1CCN(Cc2c(O)ccc3c2O/C(=C\C=C\c2ccccc2)C3=O)CC1 returned UBC9 SUMO inh 14, IMP-1 inhibitor 1, PHOSPHO1 inh -17, VIM-2 inhibitor 0, core dimer inh 5 and HCV NS3 hel inh 36*.
`O=c1cc(CN2CCN(c3ccccc3F)CC2)c2cc3c(cc2o1)CCCC3` gave UBC9 SUMO inh 6, IMP-1 inhibitor -2, PHOSPHO1 inh 8, VIM-2 inhibitor -3, core dimer inh 2 and HCV NS3 hel inh 0.
O=C(Cn1cc([N+](=O)[O-])cn1)NCc1cc2ccccc2[nH]1 was read as UBC9 SUMO inh 9, IMP-1 inhibitor -2, PHOSPHO1 inh -17, VIM-2 inhibitor -1, core dimer inh -3 and HCV NS3 hel inh 3.
`COc1cccc(/C=C2/Sc3ccc(C(=O)NCCN4CCCC4)cc3NC2=O)c1` gave UBC9 SUMO inh 8, IMP-1 inhibitor -3, PHOSPHO1 inh 27, VIM-2 inhibitor 11*, core dimer inh -6 and HCV NS3 hel inh -37.
For COCCNC(=O)c1c(N)n(-c2ccccc2)c2nc3ccccc3nc12 the results were UBC9 SUMO inh 48, IMP-1 inhibitor -2, PHOSPHO1 inh 7, VIM-2 inhibitor 1, core dimer inh 0 and HCV NS3 hel inh 22.
Screening COc1ccc(-c2nn3c(C4CCCCC4)nnc3s2)cc1OC returned UBC9 SUMO inh 12, IMP-1 inhibitor -1, PHOSPHO1 inh 83*, VIM-2 inhibitor 2, core dimer inh 1 and HCV NS3 hel inh -5.
O=C(Nc1ccc(N2CCOCC2)cc1)c1ccc2nc(-c3ccco3)c(-c3ccco3)nc2c1 was read as UBC9 SUMO inh 1, IMP-1 inhibitor 1, PHOSPHO1 inh -26, VIM-2 inhibitor 0, core dimer inh 14 and HCV NS3 hel inh 9.
Screening CCOC(=O)C(C)Oc1ccc(NC(=O)C(Cl)Cl)cc1 (stereo unspecified) returned UBC9 SUMO inh 5, IMP-1 inhibitor -3, PHOSPHO1 inh 36, VIM-2 inhibitor -3, core dimer inh 2 and HCV NS3 hel inh -3.
